Compound activity deposited in PubChem by several laboratories.
The list is not random: actives were taken first. Their share in the collection is about 2%.
LMP1 NFkB inh – Epstein-Barr LMP1 NF-kappaB reporter inhibition; LMP1-induced NF-kappaB luciferase reporter cells, luminescence; inhibition, % at 12.5 µM; 350,000 tested, 0.69% active; in the data active = inhibition above about 41%;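 note: 0% = neutral control wells and 100% = reference inhibitor control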
NR2E3 ag-1 – agonists of human NR2E3 nuclear receptor | Q9Y5X4 | CHO-S Gal4-NCOR/VP16-NR2E3 two-hybrid, luciferase | inhibition of corepressor binding, % at 3.98 µM | 360,000 tested, 0.35% active | AID 602229;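 active = inhibition above the mean of all tested compounds plus 3 SD, cut at about 70% in these data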;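 note: 0% = DMSO with NR2E3 transfected cells and 100% = cells lacking NR2E3 construct; higher means lower luciferase signal from less NR2E3 corepressor binding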
Target sequence (Q9Y5X4 whole entry, looked up, the tested form may be a part): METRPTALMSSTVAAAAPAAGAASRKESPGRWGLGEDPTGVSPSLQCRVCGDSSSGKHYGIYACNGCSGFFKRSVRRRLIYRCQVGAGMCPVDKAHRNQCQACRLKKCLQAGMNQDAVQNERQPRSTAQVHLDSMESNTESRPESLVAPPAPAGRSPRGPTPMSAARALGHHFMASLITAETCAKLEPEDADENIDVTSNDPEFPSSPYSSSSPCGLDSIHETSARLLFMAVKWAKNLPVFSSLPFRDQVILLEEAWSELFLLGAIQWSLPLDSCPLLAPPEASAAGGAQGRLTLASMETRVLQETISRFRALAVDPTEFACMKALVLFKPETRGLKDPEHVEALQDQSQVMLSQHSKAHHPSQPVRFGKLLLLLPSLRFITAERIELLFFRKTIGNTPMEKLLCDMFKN
NR2E3 ag-2 – NR2E3 (human) agonism | Q9Y5X4 | inhibition of corepressor binding, % at 4.78 µM | AID 2300 | GST-NR2E3/biotin-RetCOR TR-FRET, 1536-well | 320,000 tested, 0.12% active;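 active = percent inhibition above the cutoff of mean plus 3 SD of all tested compounds, set per screening campaign, cut at about 20% in these data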;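 note: 0% = DMSO wells and 100% = biotin wells as full block of FRET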
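System: GST-tagged NR2E3 plus biotinylated RetCOR corepressor; Buffer or medium: pH 7.5 Tris-based buffer; Probe or stimulus: RetCOR corepressor, biotinylated, 7 nM; Doses: compound at 4.8 µM, single dose; Schedule: 5 h incubation at 4 °C; Technique: time-resolved FRET; Evaluation: percent inhibition of TR-FRET ratio; Replication: one well per compound, singlicate testing.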
TROY signal inh – TROY signaling inhibition; Q293 LMP1-TROYcd NF-kB luciferase reporter, 4 h; inhibition, % at 10 µM; 360,000 tested, 0.98% active;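 active = compounds whose plate-normalised and pattern-corrected inhibition of the luciferase reporter signal at the single screening dose is 50% or more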
HIF act – HIF pathway transcriptional activation | AID 1910 | U2OS HRE-luciferase reporter, luminescence; normalized: DMSO 0%, desferrioxamine 100% | 300,000 tested, 0.32% active | activation, % at 7.5 µM (by protocol);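 active = mean activation of at least 10% of the iron chelator positive control signal, with at least half of replicates also reaching 10%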
An asterisk follows results filed as active; . = no result given.

SMILES | LMP1 NFkB inh | NR2E3 ag-1 | NR2E3 ag-2 | TROY signal inh | HIF act
CCCNC(=O)C1(C)CCN(C(=O)Cc2ccc(OC)c(OC)c2)C1 (configuration not stated) | . | 34.3 | . | -10.2 | .
Cc1ccc(N=C2SCCCN2C(=O)C2=COCCO2)cc1Cl | 2.4 | -22.7 | -0.6 | -4.0 | 0.6
COc1c(Br)cc(Br)cc1/C=N/NC(=O)c1cccnc1 | -7.0 | 5.4 | . | 6.7 | 1.2
O=C(Nc1nnc([C@H]2C[C@H](O)[C@@H](CO)O2)s1)Nc1ccccc1F | . | -44.1 | . | -32.7 | .
Oc1c(CN2CCN(c3ccccn3)CC2)cc(Cl)c2cccnc12 | 39.9 | 78.7* | -0.1 | -16.6 | 6.7
CC(C)CCNC(=O)C1CCN(S(=O)(=O)c2ccc3c(c2)CC(C)N3C(=O)C2CC2)CC1 (configuration not stated) | 54.3* | -8.2 | 2.9 | -1.7 | -0.8
Cc1nn2cc(-c3ncc(C(F)(F)F)cc3Cl)cnc2c1Br | -5.2 | -98.8 | 2.2 | 56.0* | -3.5
O=C(NCc1ccc(F)c(F)c1)c1ccc(-c2ccc(F)c(F)c2)c2ccoc12 | . | -37.0 | . | 6.9 | .
c1ccc(-c2ncc3c(ccc4ccccc43)n2)cc1 | 19.2 | -88.1 | 2.1 | 51.1* | 0.4
CN(C)c1ccc(CC(=O)N2CCCCC2c2cc(C(=O)Nc3cccc(C#N)c3)no2)cc1 (configuration not stated) | . | 11.0 | . | 9.7 | .
CC(C)NC(=O)N(C)C[C@H]1Oc2c(NS(=O)(=O)c3cn(C)cn3)cccc2C(=O)N([C@H](C)CO)C[C@@H]1C | -2.5 | -13.6 | . | -1.2 | .
O=C(Nc1nccs1)c1ccc(S(=O)(=O)NCc2cccs2)cc1 | 5.3 | -4.7 | 5.2 | 3.4 | 0.7
O=C(N/N=C/c1cc(Cl)ccc1O)c1ccncc1 | -1.7 | 9.7 | -2.0 | -10.2 | 26.5*
COc1ccc(-c2[nH]c(-c3ccc4c(c3)OCO4)nc2-c2ccccc2)cc1 | 5.8 | 1.8 | -0.5 | 60.3* | 0.7
COc1c(Br)cc([N+](=O)[O-])c(OC)c1C(=O)NC(=O)Nc1cc(Cl)cc(Cl)c1 | -0.4 | 2.5 | 1.1 | 52.0* | -1.0
C=C1C(=O)C23CCC4C(C)(C(=O)OC)CCCC4(C)C2CCC1(O)C3 (configuration not stated) | 62.0* | 14.6 | . | 87.6* | .
CCCS(=O)(=O)N1CCC(C(=O)NC2CCCC(C)C2C)CC1 (configuration not stated) | 2.9 | -13.0 | 5.6 | -11.2 | 0.3
CCC1CCCCN1Cc1c(O)ccc2c(=O)c(-c3ccccc3OC)coc12 (configuration not stated) | 1.9 | 21.1 | 4.1 | -5.1 | 45.5*
S=C(N/N=C1\CCc2ccccc21)NC1CCCCC1 | -5.0 | -13.2 | -0.6 | 70.9* | 1.8
COc1ccc(-n2nnnc2CNC(=O)c2c(-c3ccccc3Cl)noc2C)cc1 | 2.9 | -32.2 | . | -1.6 | .
O=C(CN(C(=O)CCC(=O)Nc1nccs1)c1cccc(C(F)(F)F)c1)NCC1CCCO1 (configuration not stated) | 0.6 | -9.5 | 4.1 | -49.4 | 0.9
CCCCC(=O)NC(c1ccc(OC)c(OC)c1)c1c(O)ccc2ccccc12 (configuration not stated) | -8.6 | -21.3 | -1.8 | -5.0 | -0.1
Cc1ccc(F)cc1-c1cc(C(=O)NCc2cc(C(F)(F)F)cc(C(F)(F)F)c2)[nH]n1 | . | -16.0 | . | 53.0* | .
COc1ccc(-c2csc(NC(=S)NC(=O)/C=C/c3ccc(C(C)C)cc3)n2)cc1OC | 25.8 | -8.8 | -0.9 | 69.8* | 0.5
O=C(C[C@@H]1C/C=C\CC[C@H](Cc2ccc(F)cc2)C(=O)OC[C@@H](Cc2ccccc2)NC1=O)NCCO | 2.8 | -22.4 | . | 7.4 | .
SMILES | LMP1 NFkB inh | NR2E3 ag-1 | NR2E3 ag-2 | TROY signal inh | HIF act
O=C(c1cc(S(=O)(=O)NCc2ccco2)ccc1Br)N1CCOCC1 | 70.9* | 12.0 | -0.8 | 2.4 | .
C/C(=N\NS(=O)(=O)c1ccc(C)c([N+](=O)[O-])c1)c1cccs1 | -4.2 | 0.1 | 1.9 | -9.5 | 0.1
Cc1ccc(NC(=O)CN2CCN(Cc3ccccc3)CC2)cc1F | 4.1 | 22.9 | 2.4 | 0.4 | -0.1
COc1cc(Cl)cc(C(c2c(C(=O)O)[nH]c3ccccc23)c2c(C(=O)O)[nH]c3ccccc23)c1O | 48.4* | -9.7 | 2.5 | 14.4 | -1.4
CC(=O)c1ccccc1OCC(=O)Nc1cccc(S(=O)(=O)N2CCCC2)c1 | 46.2* | 10.2 | 2.5 | -4.1 | .
CCCc1cc(=O)[nH]c(SCC(=O)Nc2ccc(Br)cc2Br)n1 | -4.4 | -1.6 | 3.2 | 67.5* | -0.2
Cc1cc(C)n(C(=O)/C(C#N)=N/Nc2cc(Cl)cc(Cl)c2)n1 | 8.7 | 0.6 | -3.5 | 67.5* | -0.9
COc1ccc(C)cc1NC(=O)CSc1nnc(-c2cc(C)[nH]n2)n1N | 5.9 | -3.6 | -0.3 | 7.1 | -0.4
OCc1ccc(N=Nc2ccccc2)cc1 | 27.9 | -140.2 | -3.5 | -35.0 | 10.4*
CCCC(=O)NC(c1ccc(C)cc1)c1ccc2cccnc2c1O (configuration not stated) | 62.5* | -21.4 | 6.1 | 19.2 | 124.8*
CCC(=O)Nc1cccc(-c2cc3ccccc3oc2=O)c1 | 1.6 | 42.7 | 1.5 | 62.7* | 0.4
CC1(c2ccccc2)NC(=O)N(CC(=O)NCCC2=CCCCC2)C1=O (configuration not stated) | -11.3 | -11.3 | 5.0 | 56.5* | -0.8
CCn1cc(S(=O)(=O)Nc2ccc3c(c2)OCCO3)cn1 | 6.7 | 8.8 | -1.7 | 85.9* | -0.9
COc1ccc(C(C)(O)c2nc(-c3cccc(F)c3)cs2)cc1 (configuration not stated) | . | -43.8 | . | 15.4 | .
O=C(N/N=C/c1cc([N+](=O)[O-])ccc1O)NC12CC3CC(CC(C3)C1)C2 | 26.6 | -1.3 | 1.9 | 85.1* | 0.1
O=C1[C@H](Oc2ccccc2)[C@@H](c2ccccc2)N1c1ccncc1 | 11.2 | -5.2 | . | 56.4* | .
COc1cc(SC)ccc1C(=O)Nc1ccc(C)cc1 | -68.6 | -146.0 | 0.3 | -17.2 | -0.1
O=CNc1cc(-c2cccc(O)c2)cn2c(-c3ccc(F)cc3)cnc12 | . | -9.4 | . | 37.7 | .
CCN(CC)c1ccc2cc(-c3nc4ccccc4n3C)c(=O)oc2c1 | -25.0 | -43.8 | 2.9 | -8.2 | 3.6
CC1=C(C(=O)N(C(C)C)C(C)C)CC(CC(=O)NCCN2CCOCC2)C(=O)N1CCCN1CCCC1=O (configuration not stated) | . | 24.4 | . | 6.9 | .
O=C1CC(c2ccco2)Cc2nc(Nc3nc(-c4ccccc4)c4ccccc4n3)ncc21 (configuration not stated) | 77.2* | -36.9 | -3.4 | -2.7 | -0.4
Cc1cc(NC(=O)CSc2nc3c(c(=O)n2-c2ccc(Cl)cc2)SCC3)no1 | 6.3 | -5.8 | 1.8 | -0.7 | 45.0*
O=C(/C=C/c1ccc(N2CCC(c3ccccc3)=N2)cc1)c1ccccc1 | . | . | 0.1 | . | 0.4
CC(=O)Nc1ccc(Nc2nc(C)c([N+](=O)[O-])c(Nc3ccc(NC(C)=O)cc3)n2)cc1 | 2.3 | -9.1 | 5.4 | 14.0 | 468.7*
C/C(=N/NC(=O)CNC(=O)CCc1ccccc1)c1ccc(Cl)cc1 | 3.8 | 0.9 | 0.8 | -26.8 | -0.1
CCS(=O)(=O)c1ncc(Cl)c(C(=O)Nc2ccc(S(=O)(=O)N(C)c3ccccc3)cc2)n1 | 57.0* | 37.0 | -2.7 | 88.2* | -3.8
CCN(c1ccccc1)S(=O)(=O)c1cc(C(=O)Nc2ccc(F)c(F)c2)ccc1F | 14.4 | -14.2 | -0.3 | 63.3* | -0.8
